Experimental findings from ChEMBL document CHEMBL3877308, “Design, synthesis and in vitro biological evaluation of oligopeptides targeting E. coli type I signal peptidase (LepB)” (Bioorg Med Chem, 2017) are described below.

Some results are limits rather than exact numbers.

The target in data set [1] is Signal peptidase I (Escherichia coli K-12, UniProt P00803). The experiment in a line: Inhibition of full length Escherichia coli His6-tagged LepB expressed in Escherichia coli C43(DE3) using dabcyl-VEVGGTATAGAFSRPGLE-(EDANS) as substrate preincubated for 10 mins followed by substrate addition measured for 2 hrs by FRET assay. The gist of the method:
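Enzyme extracted from the membrane fraction with 1% reduced Triton X-100 and purified by metal-chelation chromatography in 0.5% detergent. Enzyme (final ~50 nM) was pre-incubated with compound for 10 min at 22 °C. The linear rise in EDANS donor fluorescence (dabcyl acceptor) was then followed at 22 °C for 2 h. IC50 came from non-linear regression of sigmoidal rate-versus-concentration curves.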

Data set [2] concerns the target Signal peptidase I (Escherichia coli K-12) (UniProt P00803). The data set can be described thus: Inhibition of full length Escherichia coli His6-tagged LepB expressed in Escherichia coli C43(DE3) at 100 uM using dabcyl-VEVGGTATAGAFSRPGLE-(EDANS) as substrate preincubated for 10 mins followed by substrate addition measured for 2 hrs by FRET assay relative to control. The gist of the method:
(§1)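 Enzyme came from the membrane fraction, extracted with 1% reduced Triton X-100 and purified by metal-chelation chromatography in 0.5% detergent. FRET pair was dabcyl acceptor and EDANS donor. EcLepB (final about 50 nM) was pre-incubated with compound 10 min at 22 °C. Reaction was then run with 8 µM substrate, following the linear fluorescence increase at 22 °C for 2 h.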

Data set [3] shares this target. The experiment in a line: Inhibition of full length Escherichia coli His6-tagged LepB expressed in Escherichia coli C43(DE3) assessed as residual activity at 100 uM using dabcyl-VEVGGTATAGAFSRPGLE-(EDANS) as substrate preincubated for 10 mins followed by substrate addition measured for 2 hrs by FRET assay relative to control. In short, it runs like this: as §1
Data set [4] shares this target. The data set can be described thus: Inhibition of full length Escherichia coli His6-tagged LepB expressed in Escherichia coli C43(DE3) assessed as residual activity at 50 uM using dabcyl-VEVGGTATAGAFSRPGLE-(EDANS) as substrate preincubated for 10 mins followed by substrate addition measured for 2 hrs by FRET assay relative to control. The gist of the method: as §1

For data set [5] the target is unchanged. The data set can be described thus: Inhibition of full length Escherichia coli His6-tagged LepB expressed in Escherichia coli C43(DE3) assessed as residual activity at 25 uM using dabcyl-VEVGGTATAGAFSRPGLE-(EDANS) as substrate preincubated for 10 mins followed by substrate addition measured for 2 hrs by FRET assay relative to control. In short, it runs like this:
as §1

For data set [6] the target is unchanged. The data set can be described thus: Inhibition of full length Escherichia coli His6-tagged LepB expressed in Escherichia coli C43(DE3) assessed as residual activity at 12.5 uM using dabcyl-VEVGGTATAGAFSRPGLE-(EDANS) as substrate preincubated for 10 mins followed by substrate addition measured for 2 hrs by FRET assay relative to control. In short, it runs like this:
as §1

Data set [7] shares this target. The experiment in a line: Inhibition of full length Escherichia coli His6-tagged LepB expressed in Escherichia coli C43(DE3) assessed as residual activity at 6.25 uM using dabcyl-VEVGGTATAGAFSRPGLE-(EDANS) as substrate preincubated for 10 mins followed by substrate addition measured for 2 hrs by FRET assay relative to control. In short, it runs like this:
as §1

Data set [8] has the same target. The experiment in a line: Inhibition of full length Escherichia coli His6-tagged LepB expressed in Escherichia coli C43(DE3) assessed as residual activity at 3.13 uM using dabcyl-VEVGGTATAGAFSRPGLE-(EDANS) as substrate preincubated for 10 mins followed by substrate addition measured for 2 hrs by FRET assay relative to control. The gist of the method:
as §1

The target is the same in data set [9]. The experiment in a line: Inhibition of full length Escherichia coli His6-tagged LepB expressed in Escherichia coli C43(DE3) assessed as residual activity at 1.56 uM using dabcyl-VEVGGTATAGAFSRPGLE-(EDANS) as substrate preincubated for 10 mins followed by substrate addition measured for 2 hrs by FRET assay relative to control. The gist of the method:
as §1

For data set [10] the target is unchanged. The experiment in a line: Inhibition of full length Escherichia coli His6-tagged LepB expressed in Escherichia coli C43(DE3) assessed as residual activity at 0.781 uM using dabcyl-VEVGGTATAGAFSRPGLE-(EDANS) as substrate preincubated for 10 mins followed by substrate addition measured for 2 hrs by FRET assay relative to control. The gist of the method:
as §1

The target is the same in data set [11]. The experiment in a line: Inhibition of full length Escherichia coli His6-tagged LepB expressed in Escherichia coli C43(DE3) assessed as residual activity at 0.391 uM using dabcyl-VEVGGTATAGAFSRPGLE-(EDANS) as substrate preincubated for 10 mins followed by substrate addition measured for 2 hrs by FRET assay relative to control. The gist of the method:
as §1

For data set [12] the target is unchanged. The experiment in a line: Inhibition of full length Escherichia coli His6-tagged LepB expressed in Escherichia coli C43(DE3) assessed as residual activity at 0.195 uM using dabcyl-VEVGGTATAGAFSRPGLE-(EDANS) as substrate preincubated for 10 mins followed by substrate addition measured for 2 hrs by FRET assay relative to control. The gist of the method:
as §1

Data set [13] has the same target. The data set can be described thus: Inhibition of full length Escherichia coli His6-tagged LepB expressed in Escherichia coli C43(DE3) assessed as residual activity at 0.0977 uM using dabcyl-VEVGGTATAGAFSRPGLE-(EDANS) as substrate preincubated for 10 mins followed by substrate addition measured for 2 hrs by FRET assay relative to control. The gist of the method:
as §1

The target is the same in data set [14]. The experiment in a line: Inhibition of full length Escherichia coli His6-tagged LepB expressed in Escherichia coli C43(DE3) assessed as residual activity at 0.0488 uM using dabcyl-VEVGGTATAGAFSRPGLE-(EDANS) as substrate preincubated for 10 mins followed by substrate addition measured for 2 hrs by FRET assay relative to control. In short, it runs like this: as §1

For data set [15] the target is unchanged. The data set can be described thus: Inhibition of full length Escherichia coli His6-tagged LepB expressed in Escherichia coli C43(DE3) assessed as residual activity at 0.0244 uM using dabcyl-VEVGGTATAGAFSRPGLE-(EDANS) as substrate preincubated for 10 mins followed by substrate addition measured for 2 hrs by FRET assay relative to control. The gist of the method:
as §1

Data set [16] has as its system Escherichia coli. The data set can be described thus: Antibacterial activity against wild type Escherichia coli ATCC 25922 after 16 to 20 hrs by broth microdilution assay. The data set is classed as functional. The gist of the method: (§2)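 MIC by broth microdilution in cation-adjusted Mueller-Hinton II medium, following EUCAST and CLSI guidelines; panel of Gram-negative strains plus S. aureus ATCC 29213.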

For data set [17], the system named is Escherichia coli. The data set can be described thus: Antibacterial activity against Escherichia coli CH3130 harboring tolC deletion mutant after 16 to 20 hrs by broth microdilution assay. The data set is classed as functional. In short, it runs like this: (§3)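 Broth microdilution MIC in cation-adjusted Mueller-Hinton II medium, following EUCAST and CLSI guidelines; tested on a panel of Gram-negative strains plus S. aureus ATCC 29213 (wild-type).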
(Broth dilution looks for growth in wells or tubes with falling amounts of substance.)

For data set [18], the system named is Escherichia coli. The data set can be described thus: Antibacterial activity against Escherichia coli D22 harboring lpxC mutant after 16 to 20 hrs by broth microdilution assay. The data set is classed as functional. In short, it runs like this:
as §3

Data set [19] deals with Pseudomonas aeruginosa. The data set can be described thus: Antibacterial activity against wild type Pseudomonas aeruginosa PAO1 after 16 to 20 hrs by broth microdilution assay. The data set is classed as functional. The gist of the method: as §2
The subject of data set [20] is Pseudomonas aeruginosa. The data set can be described thus: Antibacterial activity against wild type Pseudomonas aeruginosa PAO750 harboring efflux defective mutant after 16 to 20 hrs by broth microdilution assay. The data set is classed as functional. The gist of the method: as §3
Data set [21] has as its system Klebsiella pneumoniae. The experiment in a line: Antibacterial activity against wild type Klebsiella pneumoniae […] after 16 to 20 hrs by broth microdilution assay. The data set is classed as functional. In short, it runs like this: as §2
In data set [22] the test system is Staphylococcus aureus. The experiment in a line: Antibacterial activity against wild type Staphylococcus aureus ATCC 29213 after 16 to 20 hrs by broth microdilution assay. The data set is classed as functional. The gist of the method:
as §2

Data set [23] deals with Acinetobacter baumannii. The experiment in a line: Antibacterial activity against wild type Acinetobacter baumannii ATCC 19606 after 16 to 20 hrs by broth microdilution assay. The data set is classed as functional. The gist of the method: as §2
Data set [24] can be described thus: Cytotoxicity against human HepG2 cells assessed as reduction in cell viability after 72 hrs by fluorescein diacetate dye based fluorometric microculture assay. The data set is classed as toxicity. In short, it runs like this:
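FMCA on HepG2 cells read at 72 h. Survival index (%) is fluorescence in test wells as percent of control cultures, with blank values subtracted. IC50 was obtained by non-linear regression of log concentration-effect curves.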

Sequence of Signal peptidase I (Escherichia coli K-12) (P00803 whole entry): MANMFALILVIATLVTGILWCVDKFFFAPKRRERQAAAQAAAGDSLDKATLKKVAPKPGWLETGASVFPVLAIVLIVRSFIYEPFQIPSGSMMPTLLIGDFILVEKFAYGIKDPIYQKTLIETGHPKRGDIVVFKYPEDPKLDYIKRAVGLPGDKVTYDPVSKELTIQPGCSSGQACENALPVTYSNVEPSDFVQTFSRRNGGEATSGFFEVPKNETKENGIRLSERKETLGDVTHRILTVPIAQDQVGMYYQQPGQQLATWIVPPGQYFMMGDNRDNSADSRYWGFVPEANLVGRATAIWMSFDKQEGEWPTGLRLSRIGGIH
Sequence of Signal peptidase I (P00803 whole entry): as above

Broadly, the IC50 is the point on the concentration scale where inhibition reaches its midpoint. What is called inhibition is the change of the read-out against control, counted positive when it falls. What is called MIC is the smallest concentration in the dilution series that meets the test's criterion for growth inhibition. Read a high MIC as a less susceptible organism. `CC(O)[C@H](NC(=O)[C@@H]1CCCN1)C(=O)N[C@@H](C)C(=O)N[C@@H](CC(N)=O)C(=O)N[C@@H](C)B1O[C@@H]2C[C@@H]3C[C@@H](C3(C)C)[C@]2(C)O1` (single isomer, unassigned): in data set [1], the IC50 was 26 µM. For the same compound, the inhibition in data set [2] is greater than 50%. For the same compound, the Activity in [3] worked out at 25.1%; in data set [4] it was 35.6%; in data set [5] it was 56.9%; in [6], 67.2%; in data set [7], 85.8%; in [8] it was 88.6%. For the same compound, the Activity is 90.7% in data set [9]; 95% in data set [10]; 95% in [11]; 95.4% in data set [12]; 96% in data set [13]; 96.7% in data set [14]. Also, in [15], the Activity came out at 92.7%. Further, the MIC in [16], in data set [17], in data set [18], in data set [19], in data set [20] and in data set [21] was greater than 64 µg/mL each time. The MIC in data set [22] and in data set [23] was greater than 64 µg/mL throughout. The IC50 at 72 h in data set [24] was greater than 64 µM.
